≈ marks a conversion by molar mass, not a printed value. Entries after “also recorded” stand apart in the source; their conditions may differ.
Tests used:
[1] = test system: patients with advanced solid tumors; test: Phase I first-in-human study, safety and antitumor activity; assay type: in vivo
In short: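 Patients with advanced solid tumours. Without run-in, patients got 5, 7.5, 10, 15, 20, 22.5 or 30 mg continuous q.d.; 30 or 45 mg intermittent q.d. (4 days on/3 off); or 5 mg continuous b.i.d. Adverse events were graded by CTCAE v4.03.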

[2] = Population PK modeling; assay type: in vivo, human; details: patients, 5-45 mg oral
In short: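 Pooled 1098 plasma concentrations from 66 patients across 10 oral regimens, measured by LC-MS/MS (LLOQ 1.0 ng/ml). Serial sampling to 24 h on C1D1 and C1D15, plus predose troughs. Two-compartment model with first-order absorption, lag time and linear clearance, fitted in log domain by FOCE in NONMEM. Log-normal interindividual variability on Ka, CL, Vc, CLd, Vp and Tlag; baseline covariates screened.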

[3] = test system: skin AXIN2 mRNA expression; test: Exposure-response analysis for biomarker; assay type: in vivo; details: Homo sapiens, read-out: WNT974 concentration resulting in 50% Emax (EC50), skin AXIN2 reduction, estimated mean (90% prediction interval)
[4] = Simulated steady-state PK from the PopPK model; assay type: in vivo, human
In short: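 Steady-state C1D15 plasma profiles simulated from the final population PK model in 200–500 hypothetical patients per continuous once-daily dosing scenario. Cmin, Cmax and AUC24h derived from the simulated profiles.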

[5] = cited from earlier work
[6] = test system: CYP3A4; details: cited from earlier work
[7] = test system: CYP3A; details: in vitro; cited from earlier work
[8] = test system: xenograft and Wnt ligand-driven mouse tumor models; details: cited from earlier work
[9] = cited from earlier work; remark: listed apart in the source
[10] = test system: patients with advanced solid tumors; details: cited from earlier work
[11] = test system: Porcupine; details: read-out: in vitro cellular IC50 for Porcupine; cited from earlier work

For `Cc1cc(-c2ncc(CC(=O)Nc3ccc(-c4cnccn4)cn3)cc2C)ccn1` [WNT974], the “maximum tolerated dose (MTD)” value ([1]; dose-escalation part, 5-45 mg) was “not established”, the “antitumor activity in patients” value ([1]; dose-escalation study) was “limited antitumor activity” and the “Absorption lag time (Tlag), population estimate (%RSE)” value [2] was 0.412 (3.2) h. For the same molecule, the “Apparent central clearance (CL/F), population estimate (%RSE)” value [2] was 20.7 (3.9) L/h, the “Central volume of distribution (Vc), population estimate (%RSE)” value [2] was 138 (2.0) L and the “Distribution clearance (CLd), population estimate (%RSE)” value [2] was 7.11 (9.4) L/h. For the same molecule, the “Peripheral volume of distribution (Vp), population estimate (%RSE)” value [2] was 260 (9.4) L, the “Absorption rate constant (Ka), population estimate (%RSE)” value ([2]; 66 patients) was 1.60 (17.0) 1/h and the EC50 [3] was 0.45 ng/mL (≈ 1.14 nM). For the same molecule, the “Predicted steady-state AUC24h, mean (90% confidence interval)” value ([4]; 5 mg q.d.) was 233 (133–445) ng h/ml, the “Predicted steady-state Cmax, mean (90% confidence interval)” value ([4]; 5 mg q.d.) was 28.1 (13.7–59.1) ng/ml and the “Predicted steady-state Cmin, mean (90% confidence interval)” value ([4]; 5 mg q.d.) was 2.83 (0.835–8.02) ng/ml. The “Predicted steady-state AUC24h, mean (90% confidence interval)” value ([4]; 10 mg q.d.) was 468 (254–880) ng h/ml, the “Predicted steady-state Cmax, mean (90% confidence interval)” value ([4]; 10 mg q.d.) was 55.7 (26.1–109) ng/ml and the “Predicted steady-state Cmin, mean (90% confidence interval)” value ([4]; 10 mg q.d.) was 5.78 (1.66–16.3) ng/ml. The “Predicted steady-state AUC24h, mean (90% confidence interval)” value ([4]; 15 mg q.d.) was 699 (394–1294) ng h/ml, the “Predicted steady-state Cmax, mean (90% confidence interval)” value ([4]; 15 mg q.d.) was 80.6 (41.7–166) ng/ml and the “Predicted steady-state Cmin, mean (90% confidence interval)” value ([4]; 15 mg q.d.) was 8.21 (2.60–24.3) ng/ml. The “elimination half-life (t1/2)” value ([5]; all the animal species (mouse, rat, dog)) was 0.6 to 2.2 h, the oral bioavailability ([5]; mouse, rat, and dog) was 60–100% and the metabolism [6] was “extensively metabolized, primarily by CYP3A4”. For the same molecule, the CYP3A inhibition [7] was “moderate reversible inhibitor”, the antitumor activity ([8]; preclinical tumor models) was “exhibited antitumor activity; also recorded: potent antitumor activity” and the “AXIN2 mRNA expression in tumors” value ([8]; xenograft and Wnt ligand-driven mouse tumor models) was “reduction of AXIN2 mRNA expression in tumors”. For the same molecule, the “mean unbound Cmin” value ([9]; C1D15, continuous q.d. dose of 5-30 mg) was 1.1 to 7.6 nM, the “dose proportionality of exposure” value ([9]; dose range 5-45 mg) was “dose proportional” and the “mean t1/2” value ([9]; patients, oral administration) was 5 to 8 h. The “median Tmax” value ([9]; patients, oral administration) was 1 to 3 h, the “patients with dysgeusia (most common adverse event)” value ([10]; FIH study) was ~ 50 % of patients and the “best response: patients with stable disease” value ([10]; dose-expansion part of the single-agent study) was 16 % of patients. For the same molecule, the IC50 [11] was 0.4 nM.

— paper PMC9283749 (Clinical and Translational Science, 2022)
